Measured values gathered from unrelated publications.
Protocols differ between the studies behind these lines.
Matrix: plasma

| SMILES | species | route | dose | setting | AUC(0-t) [ng·h/mL] |
| --- | --- | --- | --- | --- | --- |
| CCOC(=O)[C@@]12C[C@@H]1[C@@H](n1ccc3c(NC)nc(C#Cc4ccc(Cl)s4)nc31)[C@H](O)[C@@H]2O | male Sprague-Dawley rat | oral | 10 mg/kg |  | 361 |
| C[C@H](Nc1ncnc2[nH]cnc12)c1cc2cccc(Cl)c2c(=O)n1-c1ccccc1 | male Wistar rat | oral | 25 mg/kg | single dose | 9340 |
| O=C(Nc1cc(F)c(F)c(F)c1)c1ccc(F)c(S(=O)(=O)NCc2cccc(B(O)O)c2)c1 | male Sprague-Dawley rat | intravenous | 2 mg/kg |  | 242 |
| CCc1cc(OC)c2nccc(N3CCc4c(cc(Cn5ccnc5)cc4-c4cn(C)nc4C(F)(F)F)C3=O)c2c1 | male Sprague-Dawley rat | intravenous | 3 mg/kg |  | 952 |
| CCc1nc(C(N)=O)c(Nc2ccc(N3CCC(N4CCN(C)CC4)CC3)c(OC)c2)nc1NC1CCOCC1 | male Sprague-Dawley rat | oral | 10 mg/kg |  | 9290 |
| COc1nc(-c2cc(C)c(N[C@@H](C)c3cc(F)cc(F)c3)nn2)ccc1-n1cnc(C)c1 | male Sprague-Dawley rat | oral | 5 mg/kg | single dose | 31900 |
| C=CC(=O)N1CC2CC(n3nc(-c4ccc(C(=O)Nc5ccccn5)cc4)c4c(N)ncnc43)CC2C1 (centres unmarked) | male Wistar rat | oral | 30 mg/kg |  | 4720 |
| N#Cc1ccc(Nc2nc(N)cc(Oc3c(F)cc(-c4ccc(C#N)cc4)cc3F)n2)cc1 | Sprague-Dawley rat | oral | 5 mg/kg |  | 74 |
| COc1ccc2c(Cc3ccccc3F)c3[n+](cc2c1OC)CCc1cc2c(cc1-3)OCO2.[Br-] | rat | intravenous | 5 mg/kg |  | 113 |
| CNCc1cc(-c2ccccc2F)n(S(=O)(=O)c2cccnc2)c1 | Sprague-Dawley rat | oral | 10 mg/kg |  | 643 |
| Cc1c(-c2ccccc2)cccc1N1C(=O)c2cc(CN[C@H](C(=O)O)C(C)O)c(OCc3cccc(C#N)c3)cc2C1=O (some centres unmarked) | Sprague-Dawley rat | intravenous | 5 mg/kg |  | 3240 |
| COc1ccc2c(Cc3ccccc3F)c3n(c(=O)c2c1OC)CCc1cc2c(cc1-3)OCO2 | rat | oral | 5 mg/kg |  | 3470 |
| CCc1cc(C(=O)NC)c2nccc(N3CCc4c(cc(Cn5ccnc5)cc4-c4cn(C)nc4C(F)(F)F)C3=O)c2c1 | male Sprague-Dawley rat | intravenous | 3 mg/kg |  | 1270 |
| Cc1nc(-c2cnc(NC(C)C)n(C)c2=O)ccc1Oc1ccnc(-c2cnn(C)c2)c1 | male Sprague-Dawley rat | intravenous | 1 mg/kg |  | 21500 |
